RORa inhibitor: inhibitors of human nuclear receptor RORA; P35398; 65,000 compounds, 0.43% hits; CHO-K1 Gal4-RORA LBD luciferase reporter, luminescence; inhibition, % at 10 µM;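 active means inhibition above the mean of all tested compounds plus 3 SD, cut at about 52% in these data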
Target sequence (P35398 whole entry, looked up, the tested form may be a part): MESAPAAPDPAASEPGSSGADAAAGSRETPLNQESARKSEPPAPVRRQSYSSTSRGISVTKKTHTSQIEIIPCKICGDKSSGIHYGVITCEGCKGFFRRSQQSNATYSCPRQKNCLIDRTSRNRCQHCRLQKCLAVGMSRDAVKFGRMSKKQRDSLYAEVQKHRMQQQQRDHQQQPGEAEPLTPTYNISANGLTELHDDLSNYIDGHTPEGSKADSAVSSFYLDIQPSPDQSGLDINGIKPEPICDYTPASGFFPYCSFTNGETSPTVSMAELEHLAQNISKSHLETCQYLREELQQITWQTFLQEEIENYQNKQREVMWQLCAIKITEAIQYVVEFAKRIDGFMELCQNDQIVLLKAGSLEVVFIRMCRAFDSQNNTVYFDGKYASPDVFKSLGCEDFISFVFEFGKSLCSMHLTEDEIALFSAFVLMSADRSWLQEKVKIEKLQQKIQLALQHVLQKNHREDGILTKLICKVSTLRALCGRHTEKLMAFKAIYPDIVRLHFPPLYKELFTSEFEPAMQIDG
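Test system – CHO-K1 Gal4-RORA LBD luciferase reporter cells · Schedule – 20 h at 37 °C · Signal – luminescence from basal luciferase reporter expression · Measure – percent inhibition of basal reporter luminescence, control-normalized · Control set – -RORA mock-transfected DMSO wells 100%, +RORA DMSO wells 0%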
Large screens that a line does not name were inactive. This excerpt belongs to a sample that is enriched for hits.

CCn1c(C)nc2cc(-c3nc4n(n3)Cc3ccccc3-4)ccc21	RORa inhibitor 96
Clc1ccc(-c2nn3c(Cn4cnc5ccccc54)nnc3s2)c(Cl)c1	none
COc1ccc(C(=O)Nc2ccc(C)cn2)c(OC)c1	RORa inhibitor 78.3
O=C1CN(C(=O)CSc2nnnn2-c2ccc(Cl)cc2)c2ccccc2N1	none
COc1cccc(-c2noc(-c3cccs3)n2)c1	none
CS(=O)(=O)c1nc(-c2cccs2)cc(C(F)(F)F)n1	RORa inhibitor 78
CCc1ccc(N(CC(=O)NC2CCCCC2)S(=O)(=O)c2c(C)noc2C)cc1	none
COCCn1c(C)cc(C(=O)CSc2nnc(C)s2)c1C	RORa inhibitor 68
COc1ccc(-c2cc(=O)c3ccccc3s2)cc1	none
CCOC(=O)c1[nH]c(C)c(C(=O)Nc2ccccc2F)c1C	none
Cc1ccc2c(CSc3nnc(C4CC4)n3N)cc(=O)oc2c1C	none
O=C(Nc1ccc2c(c1)OCCO2)C1CCN(S(=O)(=O)c2ccc(Br)s2)CC1	none
O=C(CC1C(=O)NCCN1C(=O)Nc1ccccc1)Nc1cccc(C(F)(F)F)c1 (stereo unspecified)	none
CCc1c(C)nc2ncnn2c1NCCc1ccc(OC)cc1	RORa inhibitor 75
Cn1nnc(NC(=O)c2cccc(OCc3ccccc3)c2)n1	none
CCC(CO)NCCNC(CC)CO (stereo unspecified)	none
O=C(Nc1ccccc1)OCc1ccccn1	none
COc1ccc(-c2cn3c(C)c(C(=O)NC(C)(C)C)sc3n2)cc1	none
Cc1ccc(-c2nc(-c3ccccc3)no2)c(Cl)c1	RORa inhibitor 57
C=CCOc1ccc(C2c3c(oc4ccccc4c3=O)C(=O)N2c2ccccn2)cc1OCC (stereo unspecified)	none
CC1=CCC(COC(=O)Nc2ccccc2)CC1 (stereo unspecified)	none
O=S(=O)(NC1CC2CCC1C2)c1ccc(Br)s1 (stereo unspecified)	none
c1ccc(-c2noc(-c3cccc4ccccc34)n2)cc1	none
COc1cccc(-c2cc(C(=O)N3C(C)CCCC3C)no2)c1 (stereo unspecified)	none
CS(=O)(=O)N(CC(=O)NCC1CCCO1)c1ccc(F)c(Cl)c1 (stereo unspecified)	none
COc1ccc2c(c1)sc1nc(-c3ccccc3)cn12	RORa inhibitor 92
COCCn1c(SCC(=O)Nc2cccc(C)c2)nnc1C(C)C	none
Clc1ccc(C2=Nn3c(nnc3-c3n[nH]c4c3CCC4)SC2)cc1	none
COc1ccccc1-c1cn(S(=O)(=O)c2ccc(C)cc2)nc1N	none
COc1ccc(-c2nc(-c3ccccc3OC)no2)cc1OC	none
O=C(COc1ccccc1)Nc1nc2ccccc2[nH]1	none
CCN(C(=O)c1cccs1)c1nnc(-c2ccncc2)s1	none
Cc1nc(SCC(=O)Nc2c(C)n(C)n(-c3ccccc3)c2=O)n[nH]1	none
CCOc1ncccc1C(=O)OCC(=O)Nc1cc(C(=O)OC)ccc1C(=O)OC	none
Fc1ccc(-c2nnc(NC3=NCCCCC3)o2)cc1	RORa inhibitor 73.2
O=C(Nc1nnc(CCc2ccccc2)s1)c1ccco1	none
c1ccc(-c2noc(C3CCCCC3)n2)nc1	none
Cc1noc(C)c1S(=O)(=O)Nc1ccc(C(=O)N2CCN(c3ccc(Cl)cc3)CC2)cc1	RORa inhibitor 60.4
COc1ccc(N(C(=O)Cn2nnc3ccccc32)C(C(=O)NCc2ccco2)c2ccc(C)o2)cc1 (stereo unspecified)	none
O=C(CCCCn1c(=O)[nH]c2ccccc2c1=O)N1CCN(c2ncccn2)CC1	none
CC1CCc2c(sc(NC(=O)c3noc4c3CCCC4)c2C(N)=O)C1 (stereo unspecified)	none
Cc1ccnc(NC(=O)CCCOc2cc(=O)n(C)c3ccccc23)c1	RORa inhibitor 57
COc1ccc(NC(=O)CC2Oc3ccccc3NC2=O)cc1 (stereo unspecified)	none
COc1ccccc1-c1nnc(SCC(=O)Nc2nc(-c3ccccc3)cs2)n1C	none
O=C(CCCc1c[nH]c2ccccc12)N1CCN(c2ccc(N3CCOCC3)nn2)CC1	none
CCOC(=O)N1CCN(C(=O)c2cccc(-n3c(=S)[nH]c4cc(Cl)ccc4c3=O)c2)CC1	none
Cc1cc(C)nc(Sc2c(F)c(F)c(C(F)(F)F)c(F)c2F)n1	none
Cc1cc(C)c(-c2cc(C(F)(F)F)no2)c(=O)[nH]1	none
CC1=C(C#N)C(=O)OC(C)(C)C1	none
O=C(/C=C/Nc1ccc(F)c(Cl)c1)c1ccco1	none
COC(=O)c1ccc(-c2nc(-c3cccs3)no2)cc1	RORa inhibitor 52
O=C(Cc1cn2ccsc2n1)NCCc1ccc(F)cc1	none
O=C(CSc1cccc2cccnc12)N1CCCC1	none
Cc1cc(-n2nc(C)cc2C)nc(NS(=O)(=O)c2ccccc2)n1	none
COc1ccc2c(-c3ccccc3)cc3nnnn3c2c1	none
NCCCCCc1nnc(SCc2ccccc2Cl)o1	RORa inhibitor 57
COc1ccc(N(CC(=O)NCc2ccco2)S(C)(=O)=O)cc1Cl	none
CCN(CC)c1ccc(NC(=O)C2CC3CCC2C3)cc1 (stereo unspecified)	none
O=C(NCc1cccs1)C1CC(=O)N(c2ccc(F)cc2)C1 (stereo unspecified)	none
OCCNc1nc(OCC(F)(F)F)nc(N2CCN(C34CC5CC(CC(C5)C3)C4)CC2)n1	none
Cc1ccc2nsnc2c1S(=O)(=O)N1CCN(Cc2ccc3c(c2)OCO3)CC1	none
Clc1ccc(OCc2nc(-c3ccncc3)no2)c(Br)c1	none
COCCOC(=O)c1[nH]c2c(c1C)C(=O)C(C(=O)OC)C(C)C2 (stereo unspecified)	none
CCCc1ccc(OCc2ccc(C(=O)N3CCN(c4ccccn4)CC3)o2)c(OC)c1	none
CCOc1ccc2oc(-c3ccccc3)c(C(=O)N3CCN(CCO)CC3)c2c1	none
CCN(Cc1ccccc1)C(=O)CCCOc1ccccc1	none
COC(=O)c1ccc(CSc2nc3scc(-c4cccs4)c3c(=O)[nH]2)o1	none
CCc1ccccc1NC(=O)c1ccc(F)c(S(=O)(=O)N2CCC(C(N)=O)CC2)c1	none
O=C(CN(C1CCCCC1)S(=O)(=O)c1ccc(Cl)cc1)NCCCO	none
Cc1cccc(N2CC(C(=O)Nc3ccc4c(c3)OCO4)CC2=O)c1C (stereo unspecified)	none
CCOc1ccc(CCNC(=O)C(O)c2ccccc2)cc1 (stereo unspecified)	none
O=c1cc(-c2c(F)c(F)c(F)c(F)c2F)oc2c(F)c(F)c(F)c(F)c12	RORa inhibitor 84
CC(C)C(=O)N1CCN(c2nc(-c3ccccc3)c3c(c2C#N)CCCC3)CC1	none
O=C(Nn1c(C2CC2)nc2ccccc2c1=O)c1ccco1	none
N#C/C(=C/c1ccc(N2CCCCCC2)o1)c1ccc(F)cc1	RORa inhibitor 62
Cc1ccccc1Cc1c(C)nc2ncnn2c1C	none
COc1ccc(OCc2cccc(C(=O)O)c2)cc1	RORa inhibitor 94.1
O=C(CSc1nnc(-c2cccs2)n1-c1ccccc1)Nc1ccccc1	none
CCOc1ccc(-c2nnc3ccc(SCc4ccc(C(=O)OC)o4)nn23)cc1	none
O=C(Cn1c(=O)sc2ccccc21)NCc1ccco1	none
CCOc1ccc(-c2nc(CSCC(=O)NCc3ccco3)c(C)o2)cc1	RORa inhibitor 94
O=C(Cn1cnc2ccccc21)OCC(=O)N1CCc2ccccc2C1	none
Cc1ccc(NC2=Nc3ccccc3CS2)cc1	RORa inhibitor 61
CCCc1cc(=O)[nH]c(SCC(=O)Nc2cc3c(cc2C(C)=O)OCO3)n1	none
CC(C)C1N(S(=O)(=O)c2ccccc2)CCN1S(=O)(=O)c1ccccc1	none
Cc1cc(NC(=O)c2cc3n(n2)C(C(F)(F)F)CC(c2ccco2)N3)no1 (stereo unspecified)	none
Cc1nc2nc(-c3cccs3)cn2nc1C	none
O=C(NCc1ccco1)c1ccc2nc3sc4c(c3c(=O)n2c1)CCCC4	RORa inhibitor 56.0
CC(=O)N1CCc2c(sc(NC(=O)c3ccc4c(c3)OCCO4)c2C#N)C1	none
CC(=O)c1c(N2CCN(Cc3ccc4c(c3)OCO4)CC2)nc(=S)n(-c2ccccc2)c1C	none
CCC1CCCCN1CCCNC(=O)COc1cc(=O)n(C)c2ccccc12 (stereo unspecified)	none
